The results in this text go back to ChEMBL document CHEMBL3588826, “Chimeric derivatives of functionalized amino acids and α-aminoamides: compounds with anticonvulsant activity in seizure models and inhibitory actions on central, peripheral, and cardiac isoforms of voltage-gated sodium channels” (Bioorg Med Chem, 2015).

The test system of one series is Mus musculus. The series is described as follows: Anticonvulsant activity in ip dosed albino Carworth Farms No. 1 mouse measured at 0.25 hrs by maximal electroshock seizure test. The conditions noted are these: Carworth Farms No. 1, ip. It is filed as functional. Summed up: (§1)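 Screened under the NIH anticonvulsant program in male albino Carworth Farms No. 1 mice (ip) and male albino Sprague-Dawley rats (ip or oral). Protection tested by maximal electroshock or 6 Hz (32 mA) psychomotor stimulation.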
(The maximal electroshock test induces tonic seizures with an electrical stimulus.)

Series [1] relates to Rattus norvegicus. The series is described as follows: Toxicity in po dosed Sprague-Dawley rat assessed as changes in respiratory rate administered via gavage. Type of series: organism-based. The conditions noted are these: in vivo. The method, boiled down:
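Non-GLP 7-day repeated-dose study in female Sprague-Dawley rats given oral gavage at 20, 60 and 180 mg/kg/day. Endpoints were weight bearing, gait coordination, respiratory rate, relative organ weights, clinical chemistry and gross pathology, with NOAEL determined.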

In the next series the target is T1, Cytochrome P450 1A2 (Homo sapiens, UniProt P05177).
T1 sequence (P05177 whole entry): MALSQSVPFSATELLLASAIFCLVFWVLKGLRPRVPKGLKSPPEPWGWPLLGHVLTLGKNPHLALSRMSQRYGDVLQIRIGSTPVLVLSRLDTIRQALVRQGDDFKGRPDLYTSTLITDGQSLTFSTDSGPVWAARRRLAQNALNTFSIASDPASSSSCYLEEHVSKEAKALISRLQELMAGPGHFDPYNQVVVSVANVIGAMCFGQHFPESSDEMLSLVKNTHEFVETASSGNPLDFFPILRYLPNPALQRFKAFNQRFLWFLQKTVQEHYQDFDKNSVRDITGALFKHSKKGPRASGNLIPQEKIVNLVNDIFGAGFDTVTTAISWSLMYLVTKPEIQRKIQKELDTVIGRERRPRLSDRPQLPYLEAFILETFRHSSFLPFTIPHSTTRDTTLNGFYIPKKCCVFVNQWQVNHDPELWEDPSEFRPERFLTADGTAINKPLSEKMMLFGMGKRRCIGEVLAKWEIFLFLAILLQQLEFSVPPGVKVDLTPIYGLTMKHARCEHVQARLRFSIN
The series is described as follows: Inhibition of human CYP1A2 at 10 uM. It is filed as ADME. The method, boiled down: (§2)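 Test compound at 10 μM against a human CYP450 panel (CYP1A2, 2B6, 2C8, 2C9, 2C19, 2D6, 3A4/5). Direct inhibition was measured, and time-dependent inhibition was measured after a 30-min preincubation.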

Series [2] concerns the target Sodium channel protein type 3 subunit alpha (Rattus norvegicus) (UniProt P08104). The series is described as follows: Inhibition of rat Nav1.3 expressed in HEK293 cells assessed as half-maximal voltage for steady state activation at 10 uM by whole cell patch-clamp electrophysiology (reference value: -29.62 +/-3.59 mV). Type of series: cell-based.
The subject of series [3] is Rattus norvegicus. The series is described as follows: Anticonvulsant activity in po dosed albino Sprague-Dawley rat measured at 2 hrs by maximal electroshock seizure test. Type of series: functional. The method, boiled down:
as §1

Series [4] is described as follows: Inhibition of voltage-gated sodium channel in mouse CAD cells assessed as transition of channels to slow-inactivated state measured at -50 mV by whole cell patch-clamp electrophysiology. It is filed as cell-based. Summed up:
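CAD cells were grown in Ham's F12/DMEM with 10% FBS at 37 °C and 5% CO2, with native Na+ currents mostly from Nav1.7. Whole-cell voltage clamp at room temperature across a range of concentrations against 0.1% DMSO. IC50 for induction of slow inactivation was taken from concentration-response curves at −50 mV (also at +20 mV).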
(The patch-clamp technique gives a direct electrical read-out from membranes.)

The subject of a further series is CAD. The series is described as follows: Inhibition of voltage-gated sodium channel in mouse CAD cells assessed as half-maximal voltage for steady state fast-inactivation at 10 uM by whole cell patch-clamp electrophysiology (reference value: -69.1 +/-3.6 mV). Type of series: cell-based. The method, boiled down: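 CAD cells, whole-cell voltage clamp at room temperature. Prepulses from −120 to −10 mV in 10 mV steps for 500 ms, then a 0 mV, 20 ms test pulse. V1/2 from single-Boltzmann fits to individual cells, averaged (mean ± SEM). Compared with 0.1% DMSO by Student's t-test.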

The nature of series [5]: Behavioural toxicity in ip dosed albino Sprague-Dawley rat measured at 2 hrs. It is filed as organism-based. To be noted: in vivo.
In series [6] the target is T2, Sodium channel protein type 5 subunit alpha (Homo sapiens, UniProt Q14524). The series is described as follows: Inhibition of human Nav1.5 expressed in HEK293 cells assessed as half-maximal voltage for steady state activation at 10 uM by whole cell patch-clamp electrophysiology (reference value: -55.71 +/-3.81 mV). Type of series: cell-based. To be noted: hek293, 10 µM.
T2 sequence (Q14524 whole entry): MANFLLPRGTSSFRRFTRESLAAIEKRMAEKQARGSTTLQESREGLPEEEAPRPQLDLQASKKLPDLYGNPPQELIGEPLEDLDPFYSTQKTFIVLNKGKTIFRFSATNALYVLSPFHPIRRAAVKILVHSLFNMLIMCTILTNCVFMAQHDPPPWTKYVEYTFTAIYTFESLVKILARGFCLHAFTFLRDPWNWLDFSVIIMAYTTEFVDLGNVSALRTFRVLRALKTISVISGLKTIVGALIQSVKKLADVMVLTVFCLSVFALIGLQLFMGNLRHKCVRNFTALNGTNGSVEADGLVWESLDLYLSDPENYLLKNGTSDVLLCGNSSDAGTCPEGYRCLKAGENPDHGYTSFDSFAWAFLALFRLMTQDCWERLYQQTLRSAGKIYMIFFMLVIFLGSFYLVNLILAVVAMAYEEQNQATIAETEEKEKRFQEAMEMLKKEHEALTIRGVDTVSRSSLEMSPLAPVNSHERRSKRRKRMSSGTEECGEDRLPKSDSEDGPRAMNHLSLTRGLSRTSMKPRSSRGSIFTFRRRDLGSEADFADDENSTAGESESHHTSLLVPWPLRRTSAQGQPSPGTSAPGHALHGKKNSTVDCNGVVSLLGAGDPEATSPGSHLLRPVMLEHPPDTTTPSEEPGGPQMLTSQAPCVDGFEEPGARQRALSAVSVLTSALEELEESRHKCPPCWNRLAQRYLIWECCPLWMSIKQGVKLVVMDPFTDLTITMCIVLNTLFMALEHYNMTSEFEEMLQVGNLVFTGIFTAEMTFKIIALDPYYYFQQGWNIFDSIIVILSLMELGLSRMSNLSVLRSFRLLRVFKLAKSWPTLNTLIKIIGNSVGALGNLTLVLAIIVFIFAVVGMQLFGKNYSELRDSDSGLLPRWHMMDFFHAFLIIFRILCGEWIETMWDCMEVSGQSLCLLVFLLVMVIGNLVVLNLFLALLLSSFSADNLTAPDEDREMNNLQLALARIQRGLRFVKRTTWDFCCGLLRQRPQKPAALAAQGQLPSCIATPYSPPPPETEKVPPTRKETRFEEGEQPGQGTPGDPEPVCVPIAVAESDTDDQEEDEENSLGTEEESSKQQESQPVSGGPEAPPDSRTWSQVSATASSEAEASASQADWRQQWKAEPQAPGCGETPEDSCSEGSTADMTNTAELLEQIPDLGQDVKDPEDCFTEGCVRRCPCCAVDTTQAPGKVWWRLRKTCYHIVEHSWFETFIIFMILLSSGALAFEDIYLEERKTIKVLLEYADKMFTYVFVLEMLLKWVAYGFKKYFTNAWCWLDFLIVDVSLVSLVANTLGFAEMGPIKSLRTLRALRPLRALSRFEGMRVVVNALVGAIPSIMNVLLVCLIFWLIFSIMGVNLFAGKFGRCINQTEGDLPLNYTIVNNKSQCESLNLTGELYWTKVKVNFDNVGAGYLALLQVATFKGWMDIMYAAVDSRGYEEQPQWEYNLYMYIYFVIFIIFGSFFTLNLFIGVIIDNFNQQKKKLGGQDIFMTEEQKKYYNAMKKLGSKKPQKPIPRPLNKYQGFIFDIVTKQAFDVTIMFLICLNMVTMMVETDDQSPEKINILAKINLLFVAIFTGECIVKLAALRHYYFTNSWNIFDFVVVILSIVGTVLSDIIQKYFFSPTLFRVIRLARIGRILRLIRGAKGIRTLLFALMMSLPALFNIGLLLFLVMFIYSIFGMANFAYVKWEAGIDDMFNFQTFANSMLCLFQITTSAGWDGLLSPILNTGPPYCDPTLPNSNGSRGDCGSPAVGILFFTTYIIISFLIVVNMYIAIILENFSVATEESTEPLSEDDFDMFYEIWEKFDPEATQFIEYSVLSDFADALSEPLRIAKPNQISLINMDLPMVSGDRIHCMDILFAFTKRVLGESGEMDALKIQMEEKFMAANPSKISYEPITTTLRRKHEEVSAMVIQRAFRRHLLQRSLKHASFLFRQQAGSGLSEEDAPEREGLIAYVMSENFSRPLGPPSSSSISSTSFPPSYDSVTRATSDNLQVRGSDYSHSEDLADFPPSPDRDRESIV

The species entered for series [7] is Rattus norvegicus. The series is described as follows: Inhibition of voltage-gated sodium channel in rat embryonic cortical neurons assessed as decrease in fraction of current available at 10 uM measured at -50 mV by whole cell patch-clamp electrophysiology. The method, boiled down:
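Embryonic cortical neurons were treated with 10 μM compound or 0.1% DMSO, whole-cell voltage clamp at room temperature. Slow inactivation was assessed at −50 mV, with the fraction inactivated taken as 1 minus the normalized INa. Student's t-test; 5–8 cells per condition.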

For series [8], the system named is Rattus norvegicus. The series is described as follows: Toxicity in po dosed Sprague-Dawley rat assessed as decrease in thymus weight administered via gavage. The conditions noted are these: in vivo. Type of series: organism-based. Summed up: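 Non-GLP repeated-dose study: female Sprague-Dawley rats given compound by oral gavage once daily for 7 days at 20, 60 and 180 mg/kg/day. Endpoints included weight bearing, gait coordination, respiratory rate, relative organ weights (liver, spleen, thymus), clinical chemistry and gross pathology; NOAEL derived.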

For series [9], the species on record is Rattus norvegicus. The series is described as follows: Effect on steady state fast-inactivation of voltage-gated sodium channel in rat embryonic cortical neurons at 10 uM by whole cell patch-clamp electrophysiology. The method, boiled down:
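Rat embryonic day 19 cortical neurons, cultured 7–10 days, were whole-cell voltage-clamped at room temperature with 1–2 MΩ electrodes, with compound at 10 μM and 0.1% DMSO as control. Fast inactivation: 500 ms prepulses, then a test pulse. Activation: conductance G = I/(Vm − Vrev). V1/2 and k came from Boltzmann fits to individual cells, averaged (mean ± SEM), 5–7 cells per condition.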

A further series addresses Cytochrome P450 3A4 (Homo sapiens, UniProt P08684). The series is described as follows: Inhibition of human CYP3A4 at 10 uM. It is filed as ADME. Summed up: as §2
The nature of series [10]: Ratio of drug level in brain to plasma in Sprague-Dawley rat at 5 mg/kg, iv and 20 mg/kg, po measured after 6 hrs. The conditions noted are these: read-out: BPR. It is filed as ADME, organism-based. The method, boiled down: (§3)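 Pharmacokinetics in Sprague-Dawley rats given a single iv dose of 5 mg/kg or an oral dose of 20 mg/kg.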
A short description of series [11]: Inhibition of voltage-gated sodium channel in mouse CAD cells assessed as transition of channels to slow-inactivated state measured at +20 mV by whole cell patch-clamp electrophysiology. Type of series: cell-based. The method, boiled down:
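CAD cells were grown in Ham's F12/DMEM with 10% FBS at 37 °C and 5% CO2, then recorded by whole-cell voltage clamp at room temperature. A concentration range of compound was tested versus 0.1% DMSO. Slow inactivation was measured at −50 and +20 mV, and IC50 was derived from concentration-response curves.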

Series [12] can be described thus: Half life in Sprague-Dawley rat at 5 mg/kg, iv. It is filed as ADME, organism-based. The conditions noted are these: in vivo. The method, boiled down:
as §3

Series [13] has as its target T2, Sodium channel protein type 5 subunit alpha. The series is described as follows: Frequency-dependent inhibition of human Nav1.5 expressed in HEK293 cells assessed as current amplitude at 10 uM by whole cell patch-clamp electrophysiology. It is filed as cell-based. To be noted: hek293, 10 µM. The method, boiled down: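 Stable HEK293 lines expressing hNav1.1, rNav1.3, hNav1.7 or hNav1.5 were recorded by whole-cell voltage clamp at room temperature, with 10 μM compound versus 0.1% DMSO. A 30-pulse train was applied, and the read-out was the fraction of current remaining at the last pulse normalized to the first. Nav1.5 used hyperpolarized protocols.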

Calls of active or inactive are those of the source.

Chain of Sodium channel protein type 3 subunit alpha (Rattus norvegicus) (P08104 whole entry): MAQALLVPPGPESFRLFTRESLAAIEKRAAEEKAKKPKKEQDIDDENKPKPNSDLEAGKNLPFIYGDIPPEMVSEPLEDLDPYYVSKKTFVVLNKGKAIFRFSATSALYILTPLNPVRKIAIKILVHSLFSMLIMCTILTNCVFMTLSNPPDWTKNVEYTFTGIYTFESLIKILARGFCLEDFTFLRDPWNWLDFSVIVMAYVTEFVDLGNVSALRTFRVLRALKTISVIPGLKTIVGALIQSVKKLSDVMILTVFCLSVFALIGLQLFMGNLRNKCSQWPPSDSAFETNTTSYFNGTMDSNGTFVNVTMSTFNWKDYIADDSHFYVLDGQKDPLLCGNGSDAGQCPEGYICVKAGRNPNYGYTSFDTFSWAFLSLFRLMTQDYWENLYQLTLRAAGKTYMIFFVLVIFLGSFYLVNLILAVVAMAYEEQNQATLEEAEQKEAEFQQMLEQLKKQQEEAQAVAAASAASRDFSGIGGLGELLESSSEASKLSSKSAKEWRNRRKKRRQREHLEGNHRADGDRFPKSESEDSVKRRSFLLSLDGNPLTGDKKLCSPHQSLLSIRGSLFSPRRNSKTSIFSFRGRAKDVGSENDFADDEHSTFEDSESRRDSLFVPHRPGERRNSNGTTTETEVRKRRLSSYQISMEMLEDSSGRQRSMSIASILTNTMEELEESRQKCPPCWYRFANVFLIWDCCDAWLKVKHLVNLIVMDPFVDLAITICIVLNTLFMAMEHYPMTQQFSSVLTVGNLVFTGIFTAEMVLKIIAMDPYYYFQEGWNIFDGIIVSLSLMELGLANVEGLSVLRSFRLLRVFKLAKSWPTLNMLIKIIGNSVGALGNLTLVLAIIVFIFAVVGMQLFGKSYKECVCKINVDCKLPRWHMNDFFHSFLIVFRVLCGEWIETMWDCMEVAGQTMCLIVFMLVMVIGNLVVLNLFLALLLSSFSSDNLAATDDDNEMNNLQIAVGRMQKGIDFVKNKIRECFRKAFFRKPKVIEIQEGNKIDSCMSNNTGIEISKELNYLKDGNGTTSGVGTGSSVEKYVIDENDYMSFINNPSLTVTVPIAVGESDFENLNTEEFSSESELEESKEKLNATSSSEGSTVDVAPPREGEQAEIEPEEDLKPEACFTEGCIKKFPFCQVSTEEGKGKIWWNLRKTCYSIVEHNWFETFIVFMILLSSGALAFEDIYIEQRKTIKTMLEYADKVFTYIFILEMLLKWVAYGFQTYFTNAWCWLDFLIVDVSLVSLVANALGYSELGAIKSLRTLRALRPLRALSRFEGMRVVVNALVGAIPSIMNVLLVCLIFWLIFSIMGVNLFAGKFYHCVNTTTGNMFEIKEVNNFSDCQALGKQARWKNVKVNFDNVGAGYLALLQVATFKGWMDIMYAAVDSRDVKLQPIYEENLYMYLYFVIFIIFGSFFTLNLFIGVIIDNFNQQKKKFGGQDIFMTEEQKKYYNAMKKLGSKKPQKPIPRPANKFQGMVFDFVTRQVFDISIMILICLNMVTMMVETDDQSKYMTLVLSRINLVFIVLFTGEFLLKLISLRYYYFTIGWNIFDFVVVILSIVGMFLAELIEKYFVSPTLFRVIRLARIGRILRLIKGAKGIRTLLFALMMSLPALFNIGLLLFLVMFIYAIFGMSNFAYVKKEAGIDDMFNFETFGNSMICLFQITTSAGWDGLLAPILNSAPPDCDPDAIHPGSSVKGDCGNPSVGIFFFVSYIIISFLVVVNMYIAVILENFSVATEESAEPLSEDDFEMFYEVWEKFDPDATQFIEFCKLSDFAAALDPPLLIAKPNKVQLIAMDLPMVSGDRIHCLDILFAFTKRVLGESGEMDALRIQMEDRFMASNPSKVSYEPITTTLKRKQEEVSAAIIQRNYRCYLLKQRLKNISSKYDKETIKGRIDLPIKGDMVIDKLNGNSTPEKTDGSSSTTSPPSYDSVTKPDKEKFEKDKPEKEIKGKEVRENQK
Chain of Cytochrome P450 3A4 (P08684 whole entry): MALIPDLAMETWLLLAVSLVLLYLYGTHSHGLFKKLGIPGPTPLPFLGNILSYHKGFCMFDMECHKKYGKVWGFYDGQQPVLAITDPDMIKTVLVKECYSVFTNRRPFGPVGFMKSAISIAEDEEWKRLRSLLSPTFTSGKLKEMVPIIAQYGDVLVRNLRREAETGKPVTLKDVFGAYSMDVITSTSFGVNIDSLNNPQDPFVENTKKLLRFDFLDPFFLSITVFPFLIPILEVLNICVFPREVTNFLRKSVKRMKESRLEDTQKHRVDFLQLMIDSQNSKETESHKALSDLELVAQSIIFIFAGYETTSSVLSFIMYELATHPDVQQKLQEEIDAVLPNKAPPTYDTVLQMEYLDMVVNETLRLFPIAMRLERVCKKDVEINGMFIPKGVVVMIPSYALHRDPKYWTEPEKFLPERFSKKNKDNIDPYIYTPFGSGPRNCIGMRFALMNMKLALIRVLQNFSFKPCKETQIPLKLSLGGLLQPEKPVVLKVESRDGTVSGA

As to `COC[C@@H](NC(C)=O)C(=O)NCc1ccc(Oc2cccc(OC(F)(F)F)c2)cc1`, the 50% effective dose (ED50) with Mus musculus was 6.5 mg/kg; in the series with Rattus norvegicus [3] it was 8.3 mg/kg. Further, the Activity result in the series with Rattus norvegicus [1] and in the series on Rattus norvegicus [8] was “Toxic” in each case. Further, the “inhibition (INH)” value (against Cytochrome P450 1A2; at Cytochrome P450 3A4; in series [13]) was “Not Active” each time. Further, the V1/2 in [2] is -32.5 mV; in the series on CAD it was -84.6 mV; in series [6], -48.99 mV. The values for the 50% inhibitory concentration (IC50) in series [4] and in series [11] were 700 nM and 640 nM, respectively. For the same compound, the TD50 at 2 h in series [5] was 54 mg/kg. Besides, the inhibition entry in the series filed under Rattus norvegicus [7] is “Active”. Besides, the result in the series listed under Rattus norvegicus [9] was inactive. In addition, in series [10], the Kp at 6 h is 1.2. This compound showed a half-life in [12] of 1.75 h.

In general, ED50 refers to the midpoint of the dose-response relation. By IC50 is commonly meant the midpoint of a concentration-inhibition curve. A word on the TD50: it is the dose at which the toxic effect under study appears in half of the subjects. For orientation: half-life means the time needed for the level to fall by half in the phase considered. High values mean slow decline, low ones rapid decline.
